Experimental findings from ChEMBL document CHEMBL3392993, “Identification of indole-3-carboxylic acids as non-ATP-competitive Polo-like kinase 1 (Plk1) inhibitors” (Bioorg Med Chem Lett, 2015) are described below.

Calls of active or inactive are those of the source. The rule behind the calls is not given here. Where only a bound is given, the exact number is not on record here.

Broadly, the IC50 is the point on the concentration scale where inhibition reaches its midpoint.

Experiment [1] concerns HeLa. In words: Antiproliferative activity against human HeLa cells assessed as growth inhibition after 72 hrs by MTT assay. A general note: Tetrazolium dyes change colour on reduction, which living cells bring about.
Experiment [2] relates to MCF7. Briefly: Antiproliferative activity against human MCF7 cells assessed as growth inhibition after 72 hrs by MTT assay. The note with it: MCF7, 72 h.
In experiment [3] the target is Serine/threonine-protein kinase PLK2 (Homo sapiens, UniProt Q9NYY3). Briefly: Inhibition of recombinant Plk2 (unknown origin).
Serine/threonine-protein kinase PLK2, sequence (Q9NYY3 whole entry): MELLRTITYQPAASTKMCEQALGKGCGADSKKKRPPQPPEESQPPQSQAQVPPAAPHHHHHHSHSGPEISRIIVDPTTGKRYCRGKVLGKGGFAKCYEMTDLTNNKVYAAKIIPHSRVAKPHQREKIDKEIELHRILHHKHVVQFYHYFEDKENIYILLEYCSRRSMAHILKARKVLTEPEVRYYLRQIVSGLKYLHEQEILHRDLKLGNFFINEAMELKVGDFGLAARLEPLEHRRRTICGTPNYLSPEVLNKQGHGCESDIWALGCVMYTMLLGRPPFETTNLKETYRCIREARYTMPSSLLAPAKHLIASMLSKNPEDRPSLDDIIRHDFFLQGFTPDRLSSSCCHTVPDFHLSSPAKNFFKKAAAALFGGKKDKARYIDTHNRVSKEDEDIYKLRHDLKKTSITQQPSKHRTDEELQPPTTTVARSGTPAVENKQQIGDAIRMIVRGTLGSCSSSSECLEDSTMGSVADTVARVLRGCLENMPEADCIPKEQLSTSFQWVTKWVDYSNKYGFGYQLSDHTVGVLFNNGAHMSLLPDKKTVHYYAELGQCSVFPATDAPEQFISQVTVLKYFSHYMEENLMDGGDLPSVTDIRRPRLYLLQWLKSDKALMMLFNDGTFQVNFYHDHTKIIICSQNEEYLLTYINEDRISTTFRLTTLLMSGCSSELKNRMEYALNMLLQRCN
The test system of experiment [4] is HeLa. Briefly: Induction of apoptosis in human HeLa cells assessed as apoptotic cells at 1 uM after 24 hrs using annexin V/propidium iodide double staining by flow cytometry (reference value: 4.4 %). Type of experiment: functional. On the technique in general: A flow cytometer gives signals particle by particle.
Experiment [5] addresses Serine/threonine-protein kinase PLK3 (Homo sapiens, UniProt Q9H4B4). Briefly: Inhibition of recombinant Plk3 (unknown origin).
The subject of experiment [6] is HeLa. In words: Induction of apoptosis in human HeLa cells assessed as increase in cleaved caspase-3 level at 1 uM after 24 to 48 hrs by Western blot analysis. The format is functional, cell-based. Summed up:
(§1)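 HeLa cells exposed to 1 µM for 24 h, with treatment continued to 48 h. Cell proteins analysed by western blot for PARP, total Caspase-3 and its cleaved active form.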
A general note: In western blotting, separated proteins are transferred to a membrane and probed.

For experiment [7], the system named is HeLa. In words: Induction of apoptosis in human HeLa cells assessed as PARP cleavage at 1 uM after 24 to 48 hrs by Western blot analysis. The format is functional, cell-based. In a few lines: as §1

Serine/threonine-protein kinase PLK3, sequence (Q9H4B4 whole entry): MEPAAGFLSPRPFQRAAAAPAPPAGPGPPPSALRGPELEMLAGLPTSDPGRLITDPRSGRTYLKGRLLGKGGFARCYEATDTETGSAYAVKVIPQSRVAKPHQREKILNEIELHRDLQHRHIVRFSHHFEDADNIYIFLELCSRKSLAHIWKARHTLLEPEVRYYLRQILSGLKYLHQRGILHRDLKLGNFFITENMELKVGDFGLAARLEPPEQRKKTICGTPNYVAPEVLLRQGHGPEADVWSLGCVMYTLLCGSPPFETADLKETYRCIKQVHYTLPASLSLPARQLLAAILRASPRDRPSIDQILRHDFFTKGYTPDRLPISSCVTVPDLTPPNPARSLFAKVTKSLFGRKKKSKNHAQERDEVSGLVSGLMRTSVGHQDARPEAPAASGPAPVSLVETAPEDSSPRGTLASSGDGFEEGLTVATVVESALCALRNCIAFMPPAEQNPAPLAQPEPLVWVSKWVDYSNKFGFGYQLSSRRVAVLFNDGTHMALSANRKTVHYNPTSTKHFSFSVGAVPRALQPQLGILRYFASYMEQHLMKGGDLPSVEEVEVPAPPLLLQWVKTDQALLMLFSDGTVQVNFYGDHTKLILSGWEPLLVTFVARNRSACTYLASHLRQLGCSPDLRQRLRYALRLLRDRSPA

On to `CCN(CC)CC(O)Cn1cc(C(=O)O)c2ccccc21` (racemic), for which the values for the half-maximal inhibitory concentration (IC50) in experiment [1] and in experiment [2] were 6.72 µM and 4.37 µM, respectively.

With `O=C(O)c1cn(CC(O)CN2CCCCC2)c2ccccc12` (racemic), the IC50 was determined as 4.92 µM in experiment [1] and 5.33 µM in experiment [2].

On to `O=C(O)c1cn(CC(O)CN2CCCC2)c2ccccc12` (racemic), for which the IC50 is 7.34 µM in experiment [1] and more than 10 µM in experiment [2].

Take `CN1CCN(CC(O)Cn2cc(C(=O)O)c3ccccc32)CC1` (racemic): the IC50 in experiment [1] and in experiment [2] was more than 10 µM each time.

`CCN(CC)CC(O)Cn1cc(CC(=O)O)c2ccccc21` (racemic): the IC50 in experiment [1] was determined as 6.63 µM; in experiment [2], 3.16 µM.

For the compound `O=C(O)Cc1cn(CC(O)CN2CCCCC2)c2ccccc12` (racemic), the IC50 in experiment [1] was 0.97 µM; in experiment [2], 1.89 µM.

On to `O=C(O)Cc1cn(CC(O)CN2CCCC2)c2ccccc12` (racemic), for which the IC50 is 0.72 µM in experiment [1], more than 50 µM in experiment [3], more than 50 µM in experiment [5] and 1.15 µM in experiment [2]. Besides, the Activity in experiment [4] is recorded as 12.7%. In addition, the result in experiment [6] and in experiment [7] was Active.

In the case of `CN1CCN(CC(O)Cn2cc(CC(=O)O)c3ccccc32)CC1` (racemic), the IC50 in experiment [1] is 3.97 µM; in experiment [2] it was 2.44 µM.

In the case of `O=C(O)Cc1cn(CC(O)CN2CCOCC2)c2ccccc12` (racemic), the IC50 is 2.13 µM in experiment [1] and more than 10 µM in experiment [2].

Consider `O=C(O)CCc1cn(CC(O)CN2CCCCC2)c2ccccc12` (racemic), for which the IC50 in experiment [1] was more than 10 µM; in experiment [2], 8.79 µM.

With `O=C(O)CCc1cn(CC(O)CN2CCCC2)c2ccccc12` (racemic), the IC50 in experiment [1] is 4.95 µM; in experiment [2], more than 10 µM.

With `CC1=CC(=O)C(C(C)C)=CC1=O` [THYMOQUINONE], the IC50 in experiment [1] is 2.06 µM; in experiment [3], 14.7 µM; in experiment [5] it was more than 50 µM; in experiment [2], 6.19 µM.
